ABCB1 inh: ABCB1 efflux pump inhibitors, primary screen, cell-based, multiplex, flow cytometry, ABCG2 counter-screen. CCRF-Adr cells, JC-1 efflux. AID 1326, 2008. inhibition, % at 6.6 µM. actives 0.067% (n = 190,000); in the data active means inhibition above about 40%;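 further: higher value means more JC-1 retained so stronger ABCB1 efflux block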
L major viab: Leishmania major promastigote growth inhibition, primary screen; Leishmania major promastigotes, resazurin fluorescence viability; inhibition, % at 10 µM; actives 9% (n = 200,000);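 further: promastigotes grown with compound for 44 hours at 28 °C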
ABCG2 inh: ABCG2 efflux pump inhibitors, primary screen, multiplex with ABCB1, IgMXP3 cells, flow cytometry. inhibition, % at 6.6 µM. actives 0.1% (n = 190,000). JC-1 efflux. AID 1325, 2008. Broad substrate specificity ATP-binding cassette transporter ABCG2 (Homo sapiens), Q9UNQ0;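 active means inhibition above 80%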
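System: two drug-resistant human cell lines, ABCG2 and ABCB1; controls: nicardipine high and DMSO low controls; times: 10 min exposure at 25 °C with rotation, no wash; detection: flow cytometry of retained JC-1 fluorescence; read-out basis: percent efflux inhibition, scaled nicardipine 100% to DMSO 0%; doses: one concentration, 6.6 µM final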
PKD1 inh: inhibitors of human PKD1 kinase, biochemical, fluorescence polarization | Serine/threonine-protein kinase D1 (Homo sapiens), Q15139 | PKD1 kinase fluorescence polarization assay | inhibition, % (test concentration not listed) | actives 0.056% (n = 200,000) | AID 797, 2007
GSH fluor: compound fluorescence on glutathione beads, profiling panel, artefact control, biophysical, 488/530 nm, flow cytometry; GSH beads flow cytometry, compound fluorescence 488/530 nm; active compounds read high; fluorescence (KMESF) at 10 µM; actives 0.25% (n = 190,000); in the data active means fluorescence above about 89;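 further: glutathione beads carrying GST-tagged Bcl family fusion proteins plus one bare bead set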
Avidin bead fluor: green autofluorescence of compounds with avidin beads – biophysical, 488/530 nm, flow cytometry, artefact control, profiling panel; fluorescence (KMESF) at 10 µM; AID 1775, 2009; actives 0.38% (n = 220,000); compound fluorescence 488/530 nm; active compounds read high; in the data active means fluorescence above about 47
Each line names hits and unclear results; the compound was inactive in the other large screens. The full list was thinned out, with hits kept by preference. Unless noted, no stated cut-off is given here; in the data, active means inhibition above about 50%; inactive means the rest.

COCCn1c(SCC(=O)NC(=O)NC(C)C)nc2ccccc21	Avidin bead fluor 51
CCC(C(=O)Nc1cc(C(=O)Nc2cc(C)ccn2)ccc1Cl)c1ccccc1 (configuration not stated)	L major viab 81
CCCC(=O)NC(c1ccc(N(C)C)cc1)c1c(O)ccc2ccccc12 (configuration not stated)	L major viab 100.3
O=C(CNC(=S)N(Cc1ccccc1)Cc1ccccc1F)NCCc1ccc(Cl)cc1	L major viab 98
COc1ccc(N2CCN(C(CNC(=O)C(=O)NCCC3=CCCCC3)c3ccco3)CC2)cc1 (configuration not stated)	L major viab 86
Cc1ccc(C)c(NC(=S)c2ccccn2)c1	L major viab 98.3
Cc1cc(C(=O)CSc2nc(N)cc(=O)[nH]2)c(C)n1-c1ccc(OC(F)F)cc1	L major viab 98
Oc1ccccc1Nc1nc(NCC2CCCO2)c2ccccc2n1 (configuration not stated)	L major viab 82
O=C(CN1C(=O)NC2(CCCCCC2)C1=O)N1CCN(S(=O)(=O)c2ccc(Cl)cc2)CC1	Avidin bead fluor 49
Cc1oc(C(C)(C)C)c(CN2CCOCC2)c1C(=O)O	none
Nc1c(Cl)ncnc1N1CCCC1	none
COc1ccc(COC(=O)N/N=C(\C)CC(=O)Nc2ccc(Cl)cn2)cc1	none (no result: ABCB1 inh, L major viab, ABCG2 inh, PKD1 inh, GSH fluor)
COc1ccc(C(=O)OCC(=O)NCC2CCCO2)cc1S(=O)(=O)N1CCCc2ccccc21 (configuration not stated)	none
CCO[C@@H]1OC(C(=O)N2CCN(Cc3ccc4c(c3)OCO4)CC2)=C[C@H](C2CCCCC2)[C@H]1CCCO	L major viab 66.8
COc1ccc2c(c1)C=C(CN1CCN(C(C)C)C(CCO)C1)CO2 (configuration not stated)	none
COc1ccc(NS(=O)(=O)c2cccc(NC(=O)c3ccc(S(=O)(=O)N4CCCCCC4)cc3)c2)cc1	L major viab 97.1
Clc1ccc2c(NNc3ccccc3Cl)ccnc2c1	none
Cn1c(SCC(=O)Nc2cccc(S(=O)(=O)NC3=NCCCCC3)c2)nnc1-c1ccncc1	none
CC(C)(C)N(Cc1ccccc1)C(=O)COC(=O)Cn1cnc2ccccc2c1=O	none
CC(C)CC(NC(=O)C(COCc1ccccc1)NC(=O)OC(C)(C)C)C(=O)NN (configuration not stated)	none
O=C(COC(=O)c1ccccc1Nc1ccc(SC(F)F)cc1)NC1CC1	L major viab 61
COC(=O)C1=C(C)OC(N)=C(C#N)C1c1ccsc1 (configuration not stated)	GSH fluor 89
COc1cc(/C(C)=N/NC(=O)CSc2nncn2C)ccc1OCc1ccccc1Cl	L major viab 73
Cc1cccc(C(=O)NCC(=O)Nc2ccc(S(=O)(=O)Nc3nc(C)cc(C)n3)cc2)c1	none
CCOC(=O)c1cc2c(ccn2C)n1CC(=O)N(Cc1ccccc1)c1ccccc1	L major viab 98 (no result: ABCB1 inh)
COc1ccccc1-c1cc(C(F)(F)F)nc(S(=O)(=O)CCCC(=O)NC(C)C)n1	L major viab 89
CCN(CC)CCNC(=O)c1ccc2c(=O)n(C3CCCC3)c(=S)[nH]c2c1	L major viab 85.2
CC(C)C(=O)NC(c1cccc([N+](=O)[O-])c1)c1c(O)ccc2ccccc12 (configuration not stated)	none
COc1ccc(-c2cc(C(F)(F)F)c(C#N)c(SCC(=O)O)n2)cc1OC	none (no result: ABCB1 inh, L major viab, ABCG2 inh, PKD1 inh, GSH fluor)
Nc1c(C(=O)N2CCCC2)sc2nc(-c3ccccc3)ccc12	none (no result: ABCB1 inh, L major viab, ABCG2 inh, PKD1 inh, GSH fluor)
O=C(NCc1ccncc1)C(=O)NCC(c1ccco1)N1CCN(c2ccccc2F)CC1 (configuration not stated)	L major viab 52
c1cnc2ccc(C(c3nnnn3C3CCCC3)N3CCN4CCCC4C3)cc2c1 (configuration not stated)	L major viab 52.0
O=C(Nc1ccc(Cl)c(Cl)c1)c1cccc(S(=O)(=O)NCc2cccnc2)c1	none
CCOCCCNCC(=O)N1CCN(S(=O)(=O)c2ccc(C)cc2)CC1	L major viab 88.2
C#CCOCCOCCOCCNc1nc(N2CCN(C(=O)[C@H](CCC(=O)O)n3cc(C(N)Cc4ccc(O)cc4)nn3)CC2)nc(N2CCN(C(=O)[C@H](CCCCN)n3cc(C(N)[C@H](C)CC)nn3)CC2)n1 (some centres not stated)	none (no result: ABCB1 inh, L major viab, ABCG2 inh, PKD1 inh, GSH fluor)
COc1cc2c(cc1NC(=O)COC(=O)[C@@H](NS(=O)(=O)c1cccc(Cl)c1)C(C)C)oc1ccccc12	L major viab 62
CCN(CC)CC#CCC(O)(c1ccccc1)C1CCCC1 (configuration not stated)	L major viab 72.7
O=C(Nc1cccc(S(=O)(=O)Nc2ccc(Cl)cc2)c1)c1ccc[n+]([O-])c1	none (no result: ABCB1 inh, L major viab, ABCG2 inh, PKD1 inh, GSH fluor)
CC(C)CCNC(=O)C(c1ccco1)N(Cc1ccccc1)C(=O)c1snc(C(N)=O)c1N (configuration not stated)	none
Clc1ccc(-c2onc3c2CCCC3)cc1	none

Screening results as filed in PubChem.
